Results as given in ChEMBL document CHEMBL5724801, “EUbOPEN Chemogenomics Library - Multiplex” (2024).
Values joined by “and” are separate entries in the source; they are usually repeats but may differ in a detail not shown here. Equal entries are not always repeated.

Tested on: HEK-293T
Assay: Multiplex assay against HEK293T
Type: toxicity, cell-based
Details: human
Summary of the method: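 Per cents of healthy-nucleus cells form the tubulin, mitochondrial-mass and membrane-permeability phenotype values. Live cells were stained at seeding with Hoechst33342, BioTracker Green Microtubule Cytoskeleton Dye, MitoTracker Red and Annexin V Alexa Fluor 680. After compound addition they were imaged on a CQ1 microscope at 37°C and 5% CO2, and CellPathfinder machine-learning gating split them into Hoechst high-intensity objects or normal cells, normal cells into healthy, pyknosed or fragmented nuclei, and pyknosed cells into mitotic or apoptotic.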

[1] = 12 h, 1 µM, compound concentration 1 uM
[2] = 12 h, 10 µM, compound concentration 10 uM
[3] = 24 h, 1 µM, compound concentration 1 uM
[4] = 24 h, 10 µM, compound concentration 10 uM
[5] = 48 h, 1 µM, compound concentration 1 uM
[6] = 48 h, 10 µM, compound concentration 10 uM

SMILES: O=C(CCCc1ccccc1)Nc1nc2ccccc2c(=O)s1
- Population Apoptotic (%) [1]: 30% and 43%
- Population Fragmented Nuclei (%) [1]: 4% and 7%
- Population Healthy Nuclei (%) [1]: 83% and 74%
- Population Hoechst High Intensity Objects (%) [1]: 6% and 13%
- Population Membrane Permeable-Phenotype (%) [1]: 0%
- Population Mitochondria Different-Phenotype (%) [1]: 37% and 63%
- Population Mitotic Cells (%) [1]: 70% and 56%
- Population Normal (%) [1]: 93% and 86%
- Population Pyknosed Nuclei (%) [1]: 11% and 17%
- Population Tubulin-Different-Phenotype (%) [1]: 32% and 36%
- Total Cell Count [1]: 372 and 267
- Population Apoptotic (%) [2]: 30% and 44%
- Population Fragmented Nuclei (%) [2]: 10% and 7%
- Population Healthy Nuclei (%) [2]: 80% and 74%
- Population Hoechst High Intensity Objects (%) [2]: 9% and 27%
- Population Membrane Permeable-Phenotype (%) [2]: 0%
- Population Mitochondria Different-Phenotype (%) [2]: 47% and 68%
- Population Mitotic Cells (%) [2]: 69% and 55%
- Population Normal (%) [2]: 90% and 72%
- Population Pyknosed Nuclei (%) [2]: 9% and 17%
- Population Tubulin-Different-Phenotype (%) [2]: 27% and 26%
- Total Cell Count [2]: 555 and 371
- Population Apoptotic (%) [3]: 20% and 45%
- Population Fragmented Nuclei (%) [3]: 8% and 9%
- Population Healthy Nuclei (%) [3]: 81% and 78%
- Population Hoechst High Intensity Objects (%) [3]: 5% and 8%
- Population Membrane Permeable-Phenotype (%) [3]: 1% and 0%
- Population Mitochondria Different-Phenotype (%) [3]: 21% and 38%
- Population Mitotic Cells (%) [3]: 79% and 54%
- Population Normal (%) [3]: 94% and 91%
- Population Pyknosed Nuclei (%) [3]: 10% and 12%
- Population Tubulin-Different-Phenotype (%) [3]: 15% and 13%
- Total Cell Count [3]: 538 and 370
- Population Apoptotic (%) [4]: 33% and 52%
- Population Fragmented Nuclei (%) [4]: 10% and 8%
- Population Healthy Nuclei (%) [4]: 80%
- Population Membrane Permeable-Phenotype (%) [4]: 0%
- Population Mitochondria Different-Phenotype (%) [4]: 38% and 47%
- Population Mitotic Cells (%) [4]: 66% and 47%
- Population Normal (%) [4]: 93% and 75%
- Population Pyknosed Nuclei (%) [4]: 9% and 11%
- Population Tubulin-Different-Phenotype (%) [4]: 29% and 20%
- Total Cell Count [4]: 661 and 444
- Population Apoptotic (%) [5]: 20% and 38%
- Population Fragmented Nuclei (%) [5]: 11% and 10%
- Population Healthy Nuclei (%) [5]: 82% and 80%
- Population Hoechst High Intensity Objects (%) [5]: 2% and 4%
- Population Membrane Permeable-Phenotype (%) [5]: 1% and 0%
- Population Mitochondria Different-Phenotype (%) [5]: 15% and 28%
- Population Mitotic Cells (%) [5]: 79% and 61%
- Population Normal (%) [5]: 97% and 95%
- Population Pyknosed Nuclei (%) [5]: 6% and 8%
- Population Tubulin-Different-Phenotype (%) [5]: 11% and 13%
- Total Cell Count [5]: 820 and 534
- Population Fragmented Nuclei (%) [6]: 14% and 13%
- Population Healthy Nuclei (%) [6]: 79% and 77%
- Population Hoechst High Intensity Objects (%) [6]: 4% and 11%
- Population Membrane Permeable-Phenotype (%) [6]: 0% and 1%
- Population Mitochondria Different-Phenotype (%) [6]: 21% and 30%
- Population Mitotic Cells (%) [6]: 77% and 31%
- Population Normal (%) [6]: 95% and 88%
- Population Pyknosed Nuclei (%) [6]: 6% and 9%
- Population Tubulin-Different-Phenotype (%) [6]: 16%
- Total Cell Count [6]: 984 and 567

SMILES: COCCn1c(C)c(C)s/c1=N\C(=O)C1C(C)(C)C1(C)C
- Population Apoptotic (%) [1]: 37% and 41%
- Population Fragmented Nuclei (%) [1]: 10% and 5%
- Population Healthy Nuclei (%) [1]: 77% and 82%
- Population Hoechst High Intensity Objects (%) [1]: 6% and 4%
- Population Membrane Permeable-Phenotype (%) [1]: 0%
- Population Mitochondria Different-Phenotype (%) [1]: 45% and 77%
- Population Mitotic Cells (%) [1]: 62% and 58%
- Population Normal (%) [1]: 93% and 95%
- Population Pyknosed Nuclei (%) [1]: 12%
- Population Tubulin-Different-Phenotype (%) [1]: 29% and 26%
- Total Cell Count [1]: 335 and 304
- Population Apoptotic (%) [2]: 77% and 53%
- Population Healthy Nuclei (%) [2]: 52% and 75%
- Population Hoechst High Intensity Objects (%) [2]: 18% and 11%
- Population Membrane Permeable-Phenotype (%) [2]: 0%
- Population Mitochondria Different-Phenotype (%) [2]: 91% and 72%
- Population Mitotic Cells (%) [2]: 22% and 46%
- Population Normal (%) [2]: 81% and 88%
- Population Pyknosed Nuclei (%) [2]: 13% and 16%
- Population Tubulin-Different-Phenotype (%) [2]: 67% and 38%
- Population Apoptotic (%) [3]: 19% and 35%
- Population Fragmented Nuclei (%) [3]: 7% and 8%
- Population Healthy Nuclei (%) [3]: 81%
- Population Hoechst High Intensity Objects (%) [3]: 4% and 7%
- Population Membrane Permeable-Phenotype (%) [3]: 0%
- Population Mitochondria Different-Phenotype (%) [3]: 26% and 47%
- Population Mitotic Cells (%) [3]: 80% and 64%
- Population Normal (%) [3]: 95% and 92%
- Population Pyknosed Nuclei (%) [3]: 11% and 10%
- Population Tubulin-Different-Phenotype (%) [3]: 20% and 17%
- Total Cell Count [3]: 447 and 383
- Population Apoptotic (%) [4]: 71% and 45%
- Population Fragmented Nuclei (%) [4]: 30% and 11%
- Population Healthy Nuclei (%) [4]: 61% and 75%
- Population Hoechst High Intensity Objects (%) [4]: 15% and 7%
- Population Membrane Permeable-Phenotype (%) [4]: 0%
- Population Mitochondria Different-Phenotype (%) [4]: 53% and 62%
- Population Mitotic Cells (%) [4]: 28% and 54%
- Population Normal (%) [4]: 84% and 92%
- Population Pyknosed Nuclei (%) [4]: 8% and 13%
- Population Tubulin-Different-Phenotype (%) [4]: 36% and 30%
- Population Apoptotic (%) [5]: 20% and 45%
- Population Fragmented Nuclei (%) [5]: 13% and 11%
- Population Healthy Nuclei (%) [5]: 75% and 81%
- Population Hoechst High Intensity Objects (%) [5]: 3%
- Population Membrane Permeable-Phenotype (%) [5]: 0%
- Population Mitochondria Different-Phenotype (%) [5]: 22% and 31%
- Population Mitotic Cells (%) [5]: 79% and 55%
- Population Normal (%) [5]: 96% and 97%
- Population Pyknosed Nuclei (%) [5]: 11% and 7%
- Population Tubulin-Different-Phenotype (%) [5]: 14% and 12%
- Total Cell Count [5]: 649 and 567
- Population Apoptotic (%) [6]: 60% and 38%
- Population Fragmented Nuclei (%) [6]: 18% and 13%
- Population Healthy Nuclei (%) [6]: 73% and 79%
- Population Hoechst High Intensity Objects (%) [6]: 2% and 4%
- Population Membrane Permeable-Phenotype (%) [6]: 2% and 0%
- Population Mitochondria Different-Phenotype (%) [6]: 30% and 46%
- Population Mitotic Cells (%) [6]: 40% and 61%
- Population Normal (%) [6]: 97% and 95%
- Population Pyknosed Nuclei (%) [6]: 8% and 6%
- Population Tubulin-Different-Phenotype (%) [6]: 31% and 24%
- Total Cell Count [6]: 191 and 493

SMILES: O=C1N=C(NCc2cccs2)S/C1=C\c1ccc2ncccc2c1
- Population Apoptotic (%) [1]: 11.2% and 8.04%
- Population Fragmented Nuclei (%) [1]: 4.18% and 2.19%
- Population Hoechst High Intensity Objects (%) [1]: 0%
- Population Membrane Permeable-Phenotype (%) [1]: 0%
- Population Mitochondria Different-Phenotype (%) [1]: 30.06% and 18.18%
- Population Mitotic Cells (%) [1]: 88.8% and 91.96%
- Population Normal (%) [1]: 100%
- Population Pyknosed Nuclei (%) [1]: 40.19% and 81.75%
- Total Cell Count [1]: 311 and 137
- Population Apoptotic (%) [2]: 10.71% and 8.85%
- Population Fragmented Nuclei (%) [2]: 2.55% and 5.49%
- Population Healthy Nuclei (%) [2]: 68.88% and 25.61%
- Population Hoechst High Intensity Objects (%) [2]: 0%
- Population Membrane Permeable-Phenotype (%) [2]: 1.48% and 0%
- Population Mitochondria Different-Phenotype (%) [2]: 19.26% and 9.52%
- Population Mitotic Cells (%) [2]: 89.29% and 91.15%
- Population Normal (%) [2]: 100%
- Population Pyknosed Nuclei (%) [2]: 28.57% and 68.9%
- Population Tubulin-Different-Phenotype (%) [2]: 25.93% and 59.52%
- Total Cell Count [2]: 392 and 164
- Population Apoptotic (%) [3]: 19.59% and 9.09%
- Population Fragmented Nuclei (%) [3]: 2.82% and 3.6%
- Population Healthy Nuclei (%) [3]: 74.35% and 33.09%
- Population Hoechst High Intensity Objects (%) [3]: 0%
- Population Membrane Permeable-Phenotype (%) [3]: 0.63% and 2.17%
- Population Mitochondria Different-Phenotype (%) [3]: 8.54% and 19.57%
- Population Mitotic Cells (%) [3]: 80.41% and 90.91%
- Population Normal (%) [3]: 100%
- Population Pyknosed Nuclei (%) [3]: 22.82% and 63.31%
- Population Tubulin-Different-Phenotype (%) [3]: 10.76% and 13.04%
- Population Apoptotic (%) [4]: 34.38% and 21.57%
- Population Fragmented Nuclei (%) [4]: 2.01% and 4.43%
- Population Healthy Nuclei (%) [4]: 73.87% and 31.01%
- Population Hoechst High Intensity Objects (%) [4]: 0%
- Population Membrane Permeable-Phenotype (%) [4]: 0% and 4.08%
- Population Mitochondria Different-Phenotype (%) [4]: 26.19% and 16.33%
- Population Mitotic Cells (%) [4]: 65.62% and 78.43%
- Population Normal (%) [4]: 100%
- Population Pyknosed Nuclei (%) [4]: 24.12% and 64.56%
- Population Tubulin-Different-Phenotype (%) [4]: 55.78% and 20.41%
- Total Cell Count [4]: 398 and 158
- Population Apoptotic (%) [5]: 12.66% and 16.95%
- Population Fragmented Nuclei (%) [5]: 2.96% and 1.01%
- Population Healthy Nuclei (%) [5]: 86.89% and 69.35%
- Population Hoechst High Intensity Objects (%) [5]: 0% and 0.5%
- Population Membrane Permeable-Phenotype (%) [5]: 4.14% and 2.17%
- Population Mitochondria Different-Phenotype (%) [5]: 20.41% and 24.64%
- Population Mitotic Cells (%) [5]: 87.34% and 83.05%
- Population Normal (%) [5]: 100% and 99.5%
- Population Pyknosed Nuclei (%) [5]: 10.15% and 29.65%
- Population Apoptotic (%) [6]: 37.04% and 39.66%
- Population Fragmented Nuclei (%) [6]: 1.79% and 5.23%
- Population Healthy Nuclei (%) [6]: 91.3% and 56.86%
- Population Hoechst High Intensity Objects (%) [6]: 0%
- Population Membrane Permeable-Phenotype (%) [6]: 0.84% and 2.3%
- Population Mitochondria Different-Phenotype (%) [6]: 87.68% and 60.92%
- Population Mitotic Cells (%) [6]: 62.96% and 60.34%
- Population Normal (%) [6]: 100%
- Total Cell Count [6]: 391 and 153
